Columns and labels:
[1] = test system: Brain; assay: Toxicity in mouse assessed as effect on manganese level in brain per gram of organ at 0.4 mmol/kg, ip qd for 5 days; assay type: organism-based; conditions: in vivo, 120 h
[2] = test system: Liver; assay: Toxicity in mouse assessed as effect on zinc level in liver per gram of organ at 0.4 mmol/kg, ip qd for 5 days; assay type: organism-based; conditions: in vivo, 120 h
[3] = Detoxification activity against lead-induced toxicity in mouse assessed as reduction lead level in feces at 0.4 mmol/kg, ip qd for 5 days measured 24 hrs last post dose by synchrotron X-ray fluorescence analysis; assay type: functional
Procedure, shortened: (§1)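 Lead-loaded mice were given normal saline vehicle, DL-penicillamine or NaDMS (positive controls), or test agent, each at 0.4 mmol/kg; n = 12 per group. Lead was measured in feces and urine and reported as mean ± SD µg Pb/g excrement against the NS group.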

[4] = test system: Kidney; assay: Toxicity in mouse assessed as effect on zinc level in kidney per gram of organ at 0.4 mmol/kg, ip qd for 5 days; assay type: organism-based; conditions: in vivo, 120 h
[5] = test system: Brain; assay: Toxicity in mouse assessed as effect on iron level in brain per gram of organ at 0.4 mmol/kg, ip qd for 5 days; assay type: organism-based; conditions: in vivo, 120 h
[6] = test system: Liver; assay: Toxicity in mouse assessed as effect on calcium level in liver per gram of organ at 0.4 mmol/kg, ip qd for 5 days; assay type: organism-based; conditions: in vivo, 120 h
[7] = test system: Mus musculus; assay: Toxicity in mouse assessed as change in bodyweight at 0.4 mmol/kg, ip qd for 5 days; assay type: organism-based; conditions: in vivo, 120 h
Procedure, shortened: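 Lead-loaded mice were given normal saline vehicle or test agent at 0.4 mmol/kg. Body weights were recorded and compared with the NS group to assess growth.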

[8] = test system: Liver; assay: Toxicity in mouse assessed as effect on iron level in liver per gram of organ at 0.4 mmol/kg, ip qd for 5 days; assay type: organism-based; conditions: in vivo, 120 h
[9] = test system: Liver; assay: Toxicity in mouse assessed as effect on copper level in liver per gram of organ at 0.4 mmol/kg, ip qd for 5 days; assay type: organism-based; conditions: in vivo, 120 h
[10] = test system: Liver; assay: Toxicity in mouse assessed as effect on manganese level in liver per gram of organ at 0.4 mmol/kg, ip qd for 5 days; assay type: organism-based; conditions: in vivo, 120 h
[11] = test system: Brain; assay: Toxicity in mouse assessed as effect on calcium level in brain per gram of organ at 0.4 mmol/kg, ip qd for 5 days; assay type: organism-based; conditions: in vivo, 120 h
[12] = test system: Liver; assay: Detoxification activity against lead-induced toxicity in mouse assessed as reduction lead level in liver per gram of organ at 0.4 mmol/kg, ip qd for 5 days measured 24 hrs last post dose by synchrotron X-ray fluorescence analysis; assay type: functional
Procedure, shortened: (§2)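 Lead-loaded mice were given normal saline vehicle (negative control) or test agent at 0.2, 0.4 or 0.6 mmol/kg. Lead was measured in liver, kidney, left femur and brain and reported as mean ± SD µg Pb/g organ against the NS group.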

[13] = test system: Kidney; assay: Toxicity in mouse assessed as effect on manganese level in kidney per gram of organ at 0.4 mmol/kg, ip qd for 5 days; assay type: organism-based; conditions: in vivo, 120 h
[14] = test system: Brain; assay: Toxicity in mouse assessed as effect on zinc level in brain per gram of organ at 0.4 mmol/kg, ip qd for 5 days; assay type: organism-based; conditions: in vivo, 120 h
[15] = test system: Kidney; assay: Toxicity in mouse assessed as effect on copper level in kidney per gram of organ at 0.4 mmol/kg, ip qd for 5 days; assay type: organism-based; conditions: in vivo, 120 h
[16] = test system: Kidney; assay: Detoxification activity against lead-induced toxicity in mouse assessed as reduction lead level in kidney per gram of organ at 0.4 mmol/kg, ip qd for 5 days measured 24 hrs last post dose by synchrotron X-ray fluorescence analysis; assay type: functional; procedure, shortened: as §2
[17] = Detoxification activity against lead-induced toxicity in mouse assessed as reduction lead level in urine at 0.4 mmol/kg, ip qd for 5 days measured 24 hrs last post dose by synchrotron X-ray fluorescence analysis; assay type: functional; procedure, shortened: as §1
[18] = test system: Kidney; assay: Toxicity in mouse assessed as effect on iron level in kidney per gram of organ at 0.4 mmol/kg, ip qd for 5 days; assay type: organism-based; conditions: in vivo, 120 h
[19] = test system: Brain; assay: Detoxification activity against lead-induced toxicity in mouse assessed as reduction lead level in brain per gram of organ at 0.4 mmol/kg, ip qd for 5 days measured 24 hrs last post dose by synchrotron X-ray fluorescence analysis; assay type: functional; procedure, shortened: as §2
[20] = test system: Brain; assay: Toxicity in mouse assessed as effect on copper level in brain per gram of organ at 0.4 mmol/kg, ip qd for 5 days; assay type: organism-based; conditions: in vivo, 120 h
[21] = test system: Kidney; assay: Toxicity in mouse assessed as effect on calcium level in kidney per gram of organ at 0.4 mmol/kg, ip qd for 5 days; assay type: organism-based; conditions: in vivo, 120 h
[22] = test system: Femur; assay: Detoxification activity against lead-induced toxicity in mouse assessed as reduction lead level in femurs per gram of organ at 0.4 mmol/kg, ip qd for 5 days measured 24 hrs last post dose by synchrotron X-ray fluorescence analysis; assay type: functional; procedure, shortened: as §2

SMILES	Activity [1] [µg/g]	Activity [2] [µg/g]	Activity [3] [µg/g]	Activity [4] [µg/g]	Activity [5] [µg/g]	Activity [6] [µg/g]	Activity [7] [g]	Activity [8] [µg/g]	Activity [9] [µg/g]	Activity [10] [µg/g]	Activity [11] [µg/g]	Activity [12] [µg/g]	Activity [13] [µg/g]	Activity [14] [µg/g]	Activity [15] [µg/g]	Activity [16] [µg/g]	Activity [17] [µg/g]	Activity [18] [µg/g]	Activity [19] [µg/g]	Activity [20] [µg/g]	also measured
CC(C)[C@H](NC(=O)C1SC(C)(C)SC1C(=O)O)C(=O)O (some centres undefined)	0.76	36.49	4.76	27.64	57.35	60.24	29.9	155.25	3.51	1.4	72	3.19	1.4	34.51	3.62	6.16	2.65	95.56	1.49	2.55	Activity [21]: 76.97 µg/g; Activity [22]: 14.93 µg/g
CC(C)C[C@H](NC(=O)C1SC(C)(C)SC1C(=O)O)C(=O)O (some centres undefined)	0.7	37.88	3.99	26.99	57.49	59.8	29.7	153.8	3.59	1.41	69.29	3.64	1.41	32.49	3.65	7.32	3.44	93.02	1.44	2.6	Activity [21]: 76.48 µg/g; Activity [22]: 16.33 µg/g
CC1(C)SC(C(=O)O)C(C(=O)N[C@@H](CCC(N)=O)C(=O)O)S1 (some centres undefined)	0.69	37.85	4.5	28.09	57.66	59.07	29.6	153.02	3.76	1.37	71.82	3.07	1.33	34.68	3.59	6.86	2.89	94.48	1.02	2.64	Activity [21]: 76.93 µg/g; Activity [22]: 14.59 µg/g
CC1(C)SC(C(=O)O)C(C(=O)N[C@@H](CCC(=O)O)C(=O)O)S1 (some centres undefined)	0.77	38.01	4.49	28.16	57.57	60.4	30.5	154.4	3.72	1.4	69.99	5.64	1.35	34.99	3.73	7.21	2.65	93.97	1.22	2.5	Activity [21]: 77.45 µg/g; Activity [22]: 13.69 µg/g
CC1(C)SC(C(=O)O)C(C(=O)N[C@@H](Cc2ccccc2)C(=O)O)S1 (some centres undefined)	0.75	36.69	4.85	27.57	56.31	60.61	29.9	154.97	3.63	1.31	69.84	4.6	1.43	34.51	3.59	6.61	1.72	94.82	1.11	2.59	Activity [21]: 76.76 µg/g; Activity [22]: 16.75 µg/g
CC1(C)SC(C(=O)O)C(C(=O)N[C@@H](Cc2c[nH]c3ccccc23)C(=O)O)S1 (some centres undefined)	0.78	36.96	4.14	27.99	56.94	59.69	30.8	153.84	3.76	1.4	69.35	5.59	1.4	33.04	3.69	7.5	2.84	93.07	1.21	2.39	Activity [21]: 76.92 µg/g; Activity [22]: 17.66 µg/g
CC1(C)SC(C(=O)O)C(C(=O)N[C@@H](CO)C(=O)O)S1 (some centres undefined)	0.78	37	4.41	28.1	56.47	59.65	31.5	153.39	3.73	1.37	68.08	3.21	1.42	34.09	3.73	6.43	2.83	93.69	1.05	2.39	Activity [21]: 75.89 µg/g; Activity [22]: 14.7 µg/g

Source: ChEMBL document CHEMBL1681713, “Lead detoxification activities and ADMET hepatotoxicities of a class of novel 5-(1-carbonyl-L-amino-acid)-2,2-dimethyl-[1,3]dithiolane-4-carboxylic acids” (Bioorg Med Chem Lett, 2011)
